S100A4 inh HTS: inhibitors of S100A4-myosin IIA peptide binding, primary screen, biochemical, fluorescence polarization, TAMRA-MyoIIA peptide. Protein S100-A4 (Homo sapiens), P26447. inhibition, % at 10.7 µM. 0.14% of 360,000 active;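 active = mean inhibition of at least 70% across replicates, with every replicate also reaching that level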
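assay system = human S100A4 monomer with TAMRA-labelled myosin IIA peptide | also added = labelled myosin peptide probe, 5 nM | incubation = 5 min between mix addition and reading | control set = DMSO and TFP controls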
PGC1a acetyl inh: inhibitors of PGC1a acetylation signal, primary screen, cell-based, U2OS, AlphaScreen, inhibitor mode | AID 651687, 2012 | AlphaScreen anti-acetyl-lysine; with virally co-expressed GCN5 acetyltransferase | inhibition, % at 15.6 µM | 0.17% of 350,000 active;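 active = every replicate shows inhibition of at least 40%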;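 also: 0% = neutral control wells and 100% = positive control wells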
CASP6 VEID inh: human caspase-6 inhibitors, primary screen, biochemical, VEID-R110 fluorescence, single point, set 2; inhibition, % at 12.5 µM; AID 686996, 2013; 0.53% of 350,000 active; purified caspase-6, Z-VEID-R110 cleavage fluorescence; P55212;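 active = mean inhibition across replicates at least about 35%, with every replicate also reaching that limit, limit read from the data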;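 also: 0% = median of neutral control wells and 100% = no fluorescence left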
ARNT TACC3 PPI: disruptors of ARNT/TACC3 protein interaction, primary screen, biochemical, AlphaScreen, single concentration; Transforming acidic coiled-coil-containing protein 3 (Homo sapiens), Q9Y6A5; AlphaScreen His-ARNT PAS-B/GST-TACC3 binding, luminescence; TACC3 fragment carries E629A point mutation; inhibition, % at 9.99 µM; 0.66% of 390,000 active; AID 623870, 2012;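 active = mean inhibition of replicates at least 50% and at least half of replicates each reaching 50%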;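 also: 0% = complete ARNT plus TACC3 wells and 100% = ARNT alone without TACC3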
Ecoli rRNA inh: reduced GFP signal of wild-type E. coli, primary screen, bacterial rRNA inhibitor project, GFP/RFP fluorescence, OD600, single point. E. coli WT GFP vs humanized-ribosome RFP mutants, 24 h; active compounds read low; DMSO median 0, no signal -100. 1.6% of 350,000 active. AID 720706, 2013. GFP signal change (wild-type ribosome), % (test concentration not listed);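 active = significant combined selectivity score with lowered wild-type GFP, culture density cut under 30%, mutant RFP and density less affected; inactive = any of these conditions unmet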
ERAP1 HTS inh: human ERAP1 aminopeptidase inhibitors, primary screen, biochemical, single point, plate reader. Endoplasmic reticulum aminopeptidase 1 (Homo sapiens), Q9NZ08. recombinant ERAP1, Leu-AMC fluorescence, 60 min. 0.15% of 340,000 active. inhibition, % at 10.7 µM;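 active = mean replicate inhibition of at least 30%, or all replicates individually reaching that 30% level; inactive = mean below 30% and not every replicate reaching it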;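 also: 0% = neutral control wells and 100% = L-leucinethiol positive control wells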
An asterisk follows results filed as active. In the library only some 2.4% were active in any assay of this set; here they are far more common.

What do the screens show for `CCC(=O)Nc1ccc2c(c1)OC[C@H](C)N(C(=O)CC)C[C@@H](C)[C@H](OC)CN(C)C2=O`?
PGC1a acetyl inh: 11; Ecoli rRNA inh: 4

Results for CSc1sc(C(=O)Nc2ccc(F)cc2F)c2c1C=CCC2 ?
S100A4 inh HTS: -8; PGC1a acetyl inh: 1; CASP6 VEID inh: 0; ARNT TACC3 PPI: -11; Ecoli rRNA inh: -26*; ERAP1 HTS inh: -5

What do the screens show for `O=C(Cc1ccccc1)N[C@@H]1CC[C@H](CC(=O)N2CCCCC2)O[C@H]1CO`?
S100A4 inh HTS: 4; PGC1a acetyl inh: -2; CASP6 VEID inh: -1; Ecoli rRNA inh: 1; ERAP1 HTS inh: 0

What do the screens show for `Clc1c(Cl)c(Cl)c2n[nH]nc2c1Cl`?
S100A4 inh HTS: -4; PGC1a acetyl inh: 1; CASP6 VEID inh: 3; ARNT TACC3 PPI: 2; Ecoli rRNA inh: -53*; ERAP1 HTS inh: 3

How did C#CC(=O)N(c1ccc(OC)cc1OC)C(C(=O)NC1CCCC1)c1cccs1 (stereo not drawn) do in these assays?
S100A4 inh HTS: -3; PGC1a acetyl inh: 95*; CASP6 VEID inh: 6; ARNT TACC3 PPI: -7; Ecoli rRNA inh: -12; ERAP1 HTS inh: 2

What do the screens show for `O=C(N/N=C/c1ccccn1)c1ccc(NC(=O)c2cccc([N+](=O)[O-])c2)cc1`?
S100A4 inh HTS: -7; PGC1a acetyl inh: -15; CASP6 VEID inh: -2; Ecoli rRNA inh: 0; ERAP1 HTS inh: 3

Results for CC(C)c1c(O)ccc2c1CC[C@H]1C(C)(C)CCC[C@]21C ?
S100A4 inh HTS: -23; PGC1a acetyl inh: -15; CASP6 VEID inh: -6; ARNT TACC3 PPI: 1; Ecoli rRNA inh: -14*; ERAP1 HTS inh: 0

What do the screens show for `CN1CCN(/N=C/c2ccc(N(c3ccccc3)c3ccccc3)cc2)CC1`?
S100A4 inh HTS: 0; PGC1a acetyl inh: 56*; CASP6 VEID inh: 1; ARNT TACC3 PPI: -2; Ecoli rRNA inh: -8; ERAP1 HTS inh: -1

How did CCOCCCNC(=O)/C=C1\Sc2ccccc2N(Cc2ccccc2F)C1=O do in these assays?
S100A4 inh HTS: 0; PGC1a acetyl inh: -13; CASP6 VEID inh: 2; ARNT TACC3 PPI: 0; Ecoli rRNA inh: -17*; ERAP1 HTS inh: 3

What do the screens show for `Nc1ccc2c(c1)Cc1cc(N)c(Cl)cc1-2`?
S100A4 inh HTS: 2; PGC1a acetyl inh: -15; CASP6 VEID inh: -2; ARNT TACC3 PPI: 8; Ecoli rRNA inh: -31*; ERAP1 HTS inh: 0

How did CCC(=O)N1[C@@H](CO)[C@H](c2ccc(-c3ccccc3OC)cc2)C12CN(C(C)=O)C2 do in these assays?
S100A4 inh HTS: 3; PGC1a acetyl inh: 4; CASP6 VEID inh: -1; Ecoli rRNA inh: 3; ERAP1 HTS inh: -1

How did CCOC(=O)c1c(NC(=O)Cn2cnc3sc(C)c(-c4ccccc4)c3c2=O)sc(C)c1C do in these assays?
S100A4 inh HTS: 4; CASP6 VEID inh: -4; Ecoli rRNA inh: 5; ERAP1 HTS inh: -3

What do the screens show for `COc1ccc(S(=O)(=O)N(C)C[C@H]2Oc3c(NC(=O)Nc4ccc(C(F)(F)F)cc4)cccc3C(=O)N([C@H](C)CO)C[C@H]2C)cc1`?
S100A4 inh HTS: -7; PGC1a acetyl inh: 0; CASP6 VEID inh: 0; Ecoli rRNA inh: 3; ERAP1 HTS inh: 1

Results for Cc1ccc(S(=O)(=O)N[C@H]2CC[C@H](CCn3cc(C4(O)CCCC4)nn3)O[C@@H]2CO)cc1 ?
S100A4 inh HTS: 6; PGC1a acetyl inh: 1; CASP6 VEID inh: -2; ARNT TACC3 PPI: -3; Ecoli rRNA inh: -6; ERAP1 HTS inh: 2

What do the screens show for `C[C@@H]1CN(C)C(=O)c2cccc(NS(C)(=O)=O)c2O[C@H]1CN(C)C`?
Ecoli rRNA inh: 1

Results for C[C@@H](NC(=O)C[C@@H]1CC[C@H]2[C@@H](COC[C@@H](O)CN2C)O1)c1ccccc1 ?
S100A4 inh HTS: 6; PGC1a acetyl inh: 0; CASP6 VEID inh: 0; ARNT TACC3 PPI: 0; Ecoli rRNA inh: 4; ERAP1 HTS inh: 0
